Molecules are shown by their SMILES.

As a reminder, the EC50 is the concentration giving half of the maximal effect. In general, ED50 refers to the dose that gives a 50% effect, or the effect in half of the subjects.

The target of assay [1] is T1, 5-hydroxytryptamine receptor 2A (Homo sapiens, UniProt P28223). The experiment in a line: Effective concentration towards 5-hydroxytryptamine 2A receptors transfected in HEK293 cells was determined by measuring [3H]phosphoinositol release. It counts as functional, cell-based. A digest of the protocol:
(§1)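 Functional agonism at human 5-HT2A, 5-HT2B or 5-HT2C receptors (the 2C as the INI isoform). Receptors were transiently transfected into HEK-293 cells, and the read-out was [³H]phosphoinositol turnover.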

Assay [2] deals with T2, 5-hydroxytryptamine receptor 2B (Homo sapiens, UniProt P41595). As to the kind of experiment: Effective concentration towards 5-hydroxytryptamine 2B receptors transfected in HEK293 cells was determined by measuring [3H]phosphoinositol release. It counts as functional, cell-based. The essentials:
as §1

The target of assay [3] is T3, 5-hydroxytryptamine receptor 2C (Homo sapiens, UniProt P28335).
T3 sequence (P28335 whole entry): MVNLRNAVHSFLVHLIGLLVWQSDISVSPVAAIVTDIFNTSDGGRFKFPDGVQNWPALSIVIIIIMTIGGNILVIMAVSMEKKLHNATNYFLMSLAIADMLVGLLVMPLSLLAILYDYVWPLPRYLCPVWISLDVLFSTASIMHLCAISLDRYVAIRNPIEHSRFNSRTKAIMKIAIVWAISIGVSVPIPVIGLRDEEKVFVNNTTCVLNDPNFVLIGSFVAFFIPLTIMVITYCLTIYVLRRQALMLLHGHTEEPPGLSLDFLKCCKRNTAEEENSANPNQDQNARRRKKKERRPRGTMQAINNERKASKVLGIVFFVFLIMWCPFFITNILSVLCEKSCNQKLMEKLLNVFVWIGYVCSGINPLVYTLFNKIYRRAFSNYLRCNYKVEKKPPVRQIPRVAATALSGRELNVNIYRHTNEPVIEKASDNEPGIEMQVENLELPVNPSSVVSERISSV
The experiment in a line: Effective concentration towards 5-hydroxytryptamine 2C receptors transfected in HEK293 cells was determined by measuring [3H]phosphoinositol release. It counts as functional, cell-based. The essentials: as §1

The subject of the next assay is Rattus norvegicus. The experiment in a line: Effect on food intake after 6 hr of injection of compound by oral gavage and compared to vehicle control rats (n = 8); decreased food intake by range 10-40 mg/kg. It counts as functional.
Assay [4] addresses T4, 5-hydroxytryptamine receptor 2C (Homo sapiens) (UniProt P28335).
T4 sequence (whole entry): T3 sequence (P28335 whole entry)
As to the kind of experiment: Percentage maximum response relative to serotonin towards 5-hydroxytryptamine 2C receptor in HEK293 cells. It counts as functional, cell-based. The essentials: as §1

Assay [5] has as its target T1, 5-hydroxytryptamine receptor 2A. As to the kind of experiment: Percentage maximum response relative to serotonin towards 5-hydroxytryptamine 2A receptor in HEK293 cells. It counts as functional, cell-based. A digest of the protocol:
as §1

For assay [6], the target named is T2, 5-hydroxytryptamine receptor 2B. As to the kind of experiment: Percentage maximum response relative to serotonin towards 5-hydroxytryptamine 2B receptor at 10 uM concentration in HEK293 cells. It counts as functional, cell-based.
For assay [7] the target is unchanged. The experiment in a line: Percentage maximum response relative to serotonin towards 5-hydroxytryptamine 2B receptor in HEK293 cells. It counts as functional, cell-based. The essentials:
as §1

Where [8] appears, read: Rattus norvegicus, po, 6 h, read-out: ED50.

T1 sequence (P28223 whole entry, canonical isoform): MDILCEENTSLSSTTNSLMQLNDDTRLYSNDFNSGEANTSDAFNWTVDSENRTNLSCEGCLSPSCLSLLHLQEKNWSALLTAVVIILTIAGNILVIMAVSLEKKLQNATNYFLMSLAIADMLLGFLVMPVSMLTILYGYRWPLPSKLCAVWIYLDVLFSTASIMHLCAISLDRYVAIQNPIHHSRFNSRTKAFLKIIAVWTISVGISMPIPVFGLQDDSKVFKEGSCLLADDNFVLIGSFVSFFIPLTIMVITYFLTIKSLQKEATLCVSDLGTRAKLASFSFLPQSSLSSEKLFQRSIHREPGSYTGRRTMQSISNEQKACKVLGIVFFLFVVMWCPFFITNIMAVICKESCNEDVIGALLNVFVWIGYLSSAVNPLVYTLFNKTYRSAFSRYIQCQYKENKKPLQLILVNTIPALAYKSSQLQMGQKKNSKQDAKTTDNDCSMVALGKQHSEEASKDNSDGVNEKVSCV
T2 sequence (P41595 whole entry): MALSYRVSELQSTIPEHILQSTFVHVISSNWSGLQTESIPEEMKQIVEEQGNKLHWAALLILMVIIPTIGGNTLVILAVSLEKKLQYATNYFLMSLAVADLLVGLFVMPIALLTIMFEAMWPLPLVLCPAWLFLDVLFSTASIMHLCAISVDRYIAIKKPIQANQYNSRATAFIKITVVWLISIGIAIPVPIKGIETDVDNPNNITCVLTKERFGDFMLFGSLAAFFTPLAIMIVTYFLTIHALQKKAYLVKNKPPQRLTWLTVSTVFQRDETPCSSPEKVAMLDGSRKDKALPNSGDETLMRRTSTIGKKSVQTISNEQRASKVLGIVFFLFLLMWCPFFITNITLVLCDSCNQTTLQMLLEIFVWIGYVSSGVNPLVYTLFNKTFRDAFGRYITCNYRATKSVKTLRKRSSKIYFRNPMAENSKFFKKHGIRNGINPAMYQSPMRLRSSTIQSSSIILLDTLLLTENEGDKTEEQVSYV

Take `COc1ccc2c(c1)CCNCC2C` (configuration not stated): the concentration for a half-maximal effect (EC50) was greater than 10 µM in assay [1] (read-out: EC50), “Not Active” in assay [2] (hek293) and 2 µM in assay [3].

Turning to `CCOc1cc2c(cc1Br)C(C)CNCC2` (configuration not stated), the EC50 was found to be 0.11 µM in assay [1] (read-out: EC50), 0.18 µM in assay [2] (read-out: EC50) and 0.028 µM in assay [3].

Turning to `COc1cc2c(cc1C(F)(F)F)C(C)CNCC2` (configuration not stated), the EC50 in assay [1] (read-out: EC50) amounted to 0.042 µM; in assay [2] (read-out: EC50) it was 0.13 µM; in assay [3] it was 0.004 µM.

With `COc1cc2c(cc1Br)CCNCC2`, the EC50 was found to be 0.1 µM in assay [1] (read-out: EC50), 0.4 µM in assay [2] (read-out: EC50) and 0.008 µM in assay [3].

Consider `CC1CNCCc2ccc(Cl)c(Cl)c21` (configuration not stated), for which the EC50 in assay [1] (read-out: EC50) is 0.22 µM; in assay [2] (read-out: EC50), 1.8 µM; in assay [3] it was 0.006 µM. Besides, the ED50 with Rattus norvegicus (setting [8]) is 40 mg/kg.

As for `CCC1CNCCc2cc(OC)c(Br)cc21` (configuration not stated), the concentration giving a half-maximal response (EC50) was 0.1 µM in assay [1] (read-out: EC50), 0.04 µM in assay [2] (read-out: EC50) and 0.011 µM in assay [3].

In the case of `COc1cc2c(cc1Br)[C@H](C)CNCC2`, the half-maximal effective concentration (EC50) in assay [1] (read-out: EC50) came out at 0.03 µM; in assay [2] (read-out: EC50) it was 0.03 µM; in assay [3], 0.005 µM.

As to `CC1CNCCc2cc(Cl)ccc21` (configuration not stated), the figures for the EC50 in assay [1] (read-out: EC50), in assay [2] (read-out: EC50) and in assay [3] were 0.15 µM, 0.53 µM and 0.035 µM, respectively.

As to `CC(C)Oc1cc2c(cc1Br)C(C)CNCC2` (configuration not stated), the values for the EC50 in assay [1] (read-out: EC50), in assay [2] (read-out: EC50) and in assay [3] were 0.097 µM, 0.23 µM and 0.068 µM, respectively.

Take `C[C@@H]1CNCCc2ccc(Cl)c(Cl)c21`: the EC50 in assay [1] (read-out: EC50) is 0.135 µM; in assay [3] it was 0.003 µM. In addition, the Maximum response came to 90% in assay [4], 35% in assay [5] and 25% in assay [6].

As for `CC1CNCCc2cc(O)c(Br)cc21` (configuration not stated), the EC50 is 0.063 µM in assay [1] (read-out: EC50), 0.19 µM in assay [2] (read-out: EC50) and 0.003 µM in assay [3].

Turning to `CC1CNCCc2cc(F)c(Cl)cc21` (configuration not stated), the EC50 amounted to 0.072 µM in assay [1] (read-out: EC50), 0.36 µM in assay [2] (read-out: EC50) and 0.007 µM in assay [3]. In the assay with Rattus norvegicus (setting [8]), the ED50 stood at 40 mg/kg.

On to `COc1cc2c(cc1Br)C(C(C)C)CNCC2` (configuration not stated), for which the values for the EC50 result in assay [1] (hek293), in assay [2] (read-out: EC50) and in assay [3] were “Not Active”, 1 µM and 0.16 µM, respectively.

With `COc1cc2c(cc1Cl)C(C)CNCC2` (configuration not stated), the EC50 in assay [1] (read-out: EC50) is 0.08 µM; in assay [2] (read-out: EC50), 0.14 µM; in assay [3], 0.011 µM. Further, the 50% effective dose (ED50) in the assay with Rattus norvegicus (setting [8]) worked out at 40 mg/kg.

On to `CC1CNCCc2ccc(C(F)(F)F)cc21` (configuration not stated), for which the results for the EC50 in assay [1] (read-out: EC50), in assay [2] (read-out: EC50) and in assay [3] were 0.1 µM, 0.38 µM and 0.007 µM, respectively. Also, the ED50 in the assay on Rattus norvegicus (setting [8]) came out at 40 mg/kg.

With `CC1CNCCc2ccccc21` (configuration not stated), the half-maximal effective concentration (EC50) in assay [1] (read-out: EC50) was 1.6 µM; in assay [2] (read-out: EC50), greater than 5 µM; in assay [3], 0.34 µM.

On to `CC1CNCCc2c(Cl)cccc21` (configuration not stated), for which the EC50 in assay [1] (read-out: EC50) was greater than 5 µM; in assay [2] (read-out: EC50) it was greater than 5 µM; in assay [3], 0.86 µM.

As for `CC1CNCCc2c(Cl)cc(Cl)cc21` (configuration not stated), the EC50 stood at 0.17 µM in assay [1] (read-out: EC50), 0.84 µM in assay [2] (read-out: EC50) and 0.02 µM in assay [3].

In the case of `COc1cc2c(cc1Br)C(C)CNCC2` (configuration not stated), the EC50 in assay [1] (read-out: EC50) is 0.08 µM; in assay [2] (read-out: EC50), 0.1 µM; in assay [3], 0.005 µM. In the assay on Rattus norvegicus (setting [8]), the ED50 stood at 40 mg/kg.

In the case of `COc1ccc2c(c1)C(C)CNCC2` (configuration not stated), the EC50 is 0.94 µM in assay [1] (read-out: EC50), 0.78 µM in assay [2] (read-out: EC50) and 0.42 µM in assay [3].

Take `CC1CNCCc2cc(Cl)c(Cl)cc21` (configuration not stated): the EC50 in assay [1] (read-out: EC50) came out at 0.016 µM; in assay [2] (read-out: EC50), 0.078 µM; in assay [3], 0.004 µM. For the same compound, in the assay on Rattus norvegicus (setting [8]), the median effective dose (ED50) stood at 40 mg/kg.

Take `CC1CNCCc2ccc(Cl)cc21` (configuration not stated): the ED50 in the assay with Rattus norvegicus (setting [8]) was 40 mg/kg.

Consider `CC1CNCCc2ccc(Br)cc21` (configuration not stated), for which the values for the EC50 in assay [1] (read-out: EC50), in assay [2] (read-out: EC50) and in assay [3] were 0.51 µM, 1.5 µM and 0.012 µM, respectively.

Consider `COc1cc2c(cc1I)C(C)CNCC2` (configuration not stated), for which the EC50 in assay [1] (read-out: EC50) is 0.061 µM; in assay [2] (read-out: EC50), 0.064 µM; in assay [3] it was 0.002 µM. The same compound had a median effective dose (ED50) with Rattus norvegicus of 40 mg/kg.

For the compound `CC1CNCCc2cc(OCc3ccccc3)c(Br)cc21` (configuration not stated), the EC50 in assay [1] (read-out: EC50) was 0.022 µM; in assay [2] (read-out: EC50) it was greater than 10 µM; in assay [3] it was 0.056 µM.

`CC1CNCCc2ccc(F)cc21` (configuration not stated): the values for the EC50 in assay [1] (read-out: EC50), in assay [2] (read-out: EC50) and in assay [3] were 1.6 µM, greater than 10 µM and 0.41 µM, respectively.

Regarding `C[C@H]1CNCCc2ccc(Cl)c(Cl)c21`, the EC50 in assay [1] (read-out: EC50) is 2.4 µM; in assay [2] (read-out: EC50) it was greater than 10 µM; in assay [3], 0.23 µM. Besides, the values for the Maximum response in assay [4] and in assay [5] were 85% and 100%, respectively.

In the case of `C[C@H]1CNCCc2ccc(Cl)cc21`, the Maximum response was 100% in assay [4], 70% in assay [5] and 100% in assay [7].

On to `CC1CNCCc2ccc(Cl)c(F)c21` (configuration not stated), for which the 50% effective concentration (EC50) was 0.84 µM in assay [1] (read-out: EC50), greater than 10 µM in assay [2] (read-out: EC50) and 0.022 µM in assay [3]. In addition, in the assay with Rattus norvegicus (setting [8]), the ED50 was 40 mg/kg.

Take `CC1CNCCc2cccc(Cl)c21` (configuration not stated): the concentration for a half-maximal effect (EC50) in assay [1] (read-out: EC50) was greater than 5 µM; in assay [2] (read-out: EC50), greater than 5 µM; in assay [3], 0.93 µM.

On to `Clc1ccc2c(c1)CCNCC2`, for which the EC50 in assay [1] (read-out: EC50) turned out to be 0.09 µM; in assay [2] (read-out: EC50) it was 1 µM; in assay [3] it was 0.012 µM. Besides, the Maximum response amounted to 85% in assay [4], 100% in assay [5] and 100% in assay [7].

As to `C[C@@H]1CNCCc2ccc(Cl)cc21`, the Maximum response in assay [4] was found to be 100%; in assay [5], 70%; in assay [7], 100%.

In the case of `COc1cc2c(cc1Br)[C@@H](C)CNCC2`, the figures for the EC50 in assay [1] (read-out: EC50), in assay [2] (read-out: EC50) and in assay [3] were 0.08 µM, 0.22 µM and 0.003 µM, respectively.
